Assay results from ChEMBL document CHEMBL4118097, “Selective Inhibitors of Dual Leucine Zipper Kinase (DLK, MAP3K12) with Activity in a Model of Alzheimer's Disease” (J Med Chem, 2017).

Key:
[1] = biological target: Ephrin type-A receptor 1 (Homo sapiens) (UniProt P21709); assay: Inhibition of recombinant GST-tagged human EphA1 cytoplasmic domain expressed in baculovirus expression system at 1 uM by FRET assay relative to control
Outline: (§1)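 Single-point screen at 1 μM compound in a 220-kinase panel run by Life Technologies (SelectScreen). Z′-LYTE format: phosphorylation of a labeled peptide substrate read by FRET. Values are reported as percent inhibition.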

[2] = biological target: Insulin receptor (Homo sapiens) (UniProt P06213); assay: Inhibition of recombinant His-tagged human InsR (1011 to 1382 residues) expressed in baculovirus expression system at 1 uM by FRET relative to control; outline: as §1
[3] = biological target: Maternal embryonic leucine zipper kinase (Homo sapiens) (UniProt Q14680); assay: Inhibition of recombinant GST-tagged human MELK expressed in baculovirus expression system at 1 uM by FRET assay relative to control; outline: as §1
[4] = biological target: Serine/threonine-protein kinase DCLK2 (Homo sapiens) (UniProt Q8N568); assay: Inhibition of full length recombinant GST-tagged human DCAMKL2 expressed in baculovirus expression system at 1 uM by FRET assay relative to control
[5] = biological target: Vascular endothelial growth factor receptor 3 (Homo sapiens) (UniProt P35916); assay: Inhibition of recombinant GST-tagged human FLT4 cytoplasmic domain expressed in baculovirus expression system at 1 uM by FRET assay relative to control; outline: as §1
[6] = biological target: CDK7/Cyclin H/MNAT1 (Homo sapiens) (UniProt P51946+P50613+P51948); assay: Inhibition of recombinant full length His-tagged human CDK7/cyclin H/MNAT1 expressed in baculovirus expression system at 1 uM by FRET assay relative to control
[7] = biological target: Eukaryotic elongation factor 2 kinase (Homo sapiens) (UniProt O00418); assay: Inhibition of recombinant full length GST-tagged human eEF2K expressed in Escherichia coli at 1 uM by FRET assay relative to control
[8] = biological target: Sodium-dependent noradrenaline transporter (Homo sapiens) (UniProt P23975); assay: Binding affinity to recombinant human norepinephrine transporter at 10 uM relative to control
Outline: (§2)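 Broad radioligand-binding and enzyme screening panel covering 42 targets (biogenic amine and neuropeptide receptors, ion channels, neurotransmitter transporters, acetylcholinesterase). Single test concentration of 10 μM. Results expressed as binding relative to control, with a hit defined as >50% of control.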

TAK1/TAB1 (Homo sapiens) = TAK1/TAB1 (Homo sapiens) (UniProt Q15750+O43318); assay: Inhibition of recombinant full length His-tagged human TAK1-TAB1 (437 to 504 residues) expressed in baculovirus expression system at 1 uM by FRET assay relative to control
[9] = biological target: Epidermal growth factor receptor (Homo sapiens) (UniProt P00533); assay: Inhibition of recombinant GST-tagged human EGFR cytoplasmic domain (668 to 1210 residues) expressed in baculovirus expression system at 1 uM by FRET assay relative to control
Outline: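 Part of a 220-kinase panel run at a single concentration of 1 μM. Z′-LYTE format: phosphorylation of a labelled peptide read by FRET. Values reported as percent inhibition.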

[10] = biological target: Protein kinase C theta type (Homo sapiens) (UniProt Q04759); assay: Inhibition of PKCtheta (unknown origin) at 1 uM by FRET assay relative to control
[11] = biological target: Serine/threonine-protein kinase TBK1 (Homo sapiens) (UniProt Q9UHD2); assay: Inhibition of recombinant full length GST-tagged human TBK1 expressed in insect cells at 1 uM by FRET assay relative to control
Outline: (§3)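 Single-concentration screen at 1 μM in Life Technologies SelectScreen, across a 220-kinase panel. Z′-LYTE format measures phosphorylation of a labeled peptide by FRET. Results are reported as percent inhibition.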

[12] = biological target: Serine/threonine-protein kinase PLK1 (Homo sapiens) (UniProt P53350); assay: Inhibition of full length recombinant His-tagged human PLK1 expressed in baculovirus expression system at 1 uM by FRET assay relative to control
[13] = biological target: Serine/threonine-protein kinase MRCK alpha (Homo sapiens) (UniProt Q5VT25); assay: Inhibition of recombinant His-tagged human MRCKalpha expressed in baculovirus at 1 uM by FRET assay relative to control; outline: as §1
[14] = biological target: Epithelial discoidin domain-containing receptor 1 (Homo sapiens) (UniProt Q08345); assay: Inhibition of recombinant GST-tagged human DDR1 (440 to 876 residues) expressed in baculovirus expression system at 1 uM by FRET assay relative to control; outline: as §1
[15] = biological target: Ribosomal protein S6 kinase alpha-1 (Homo sapiens) (UniProt Q15418); assay: Inhibition of recombinant full length His-tagged human RSK1 expressed in baculovirus expression system at 1 uM by FRET assay relative to control
[16] = biological target: Protein kinase C alpha type (Homo sapiens) (UniProt P17252); assay: Inhibition of recombinant full length human PKCalpha expressed in baculovirus expression system at 1 uM by FRET assay relative to control
[17] = biological target: Serine/threonine-protein kinase MARK1 (Homo sapiens) (UniProt Q9P0L2); assay: Inhibition of recombinant full Length GST-tagged human MARK1 expressed in baculovirus expression system at 1 uM by FRET assay relative to control; outline: as §3
[18] = biological target: Mitogen-activated protein kinase 8 (Homo sapiens, UniProt P45983); assay: Inhibition of recombinant full length His-tagged human JNK1alpha1 expressed in baculovirus expression system by FRET assay
[19] = biological target: Serine/threonine-protein kinase PAK 3 (Homo sapiens) (UniProt O75914); assay: Inhibition of recombinant full length His-tagged human PAK3 expressed in baculovirus expression system at 1 uM by FRET assay relative to control
[20] = biological target: Muscarinic acetylcholine receptor M1 (Homo sapiens) (UniProt P11229); assay: Binding affinity to recombinant human M1 acetylcholine receptor at 10 uM relative to control; outline: as §2
[21] = biological target: G protein-coupled receptor kinase 5 (Homo sapiens) (UniProt P34947); assay: Inhibition of recombinant full length GST-tagged human GRK5 expressed in baculovirus expression system at 1 uM by FRET relative to control; outline: as §3
[22] = biological target: Mitogen-activated protein kinase kinase kinase 9 (Homo sapiens, UniProt P80192); assay: Inhibition of recombinant human GST-tagged MLK1 expressed in baculovirus at 1 uM by FRET assay relative to control
[23] = biological target: Macrophage colony-stimulating factor 1 receptor (Homo sapiens, UniProt P07333); assay: Inhibition of recombinant His-tagged human CSF1R cytoplasmic domain (538 to 910 residues) expressed in baculovirus expression system at 1 uM by FRET assay relative to control; outline: as §1
[24] = biological target: Mitogen-activated protein kinase kinase kinase 10 (Homo sapiens, UniProt Q02779); assay: Inhibition of recombinant human full length GST-tagged MLK2 expressed in baculovirus at 1 uM by FRET assay relative to control
[25] = biological target: Casein kinase II subunit alpha (Homo sapiens) (UniProt P68400); assay: Inhibition of CK2alpha1 (unknown origin) at 1 uM by FRET assay relative to control
[26] = biological target: Non-receptor tyrosine-protein kinase TYK2 (Homo sapiens) (UniProt P29597); assay: Inhibition of recombinant N-terminal GST-tagged human TYK2 (833 to 1187 residues) expressed in baculovirus expression system at 1 uM by FRET assay relative to control; outline: as §3

Casein kinase II subunit alpha (Homo sapiens), sequence (P68400 whole entry, looked up, the tested form may be a part): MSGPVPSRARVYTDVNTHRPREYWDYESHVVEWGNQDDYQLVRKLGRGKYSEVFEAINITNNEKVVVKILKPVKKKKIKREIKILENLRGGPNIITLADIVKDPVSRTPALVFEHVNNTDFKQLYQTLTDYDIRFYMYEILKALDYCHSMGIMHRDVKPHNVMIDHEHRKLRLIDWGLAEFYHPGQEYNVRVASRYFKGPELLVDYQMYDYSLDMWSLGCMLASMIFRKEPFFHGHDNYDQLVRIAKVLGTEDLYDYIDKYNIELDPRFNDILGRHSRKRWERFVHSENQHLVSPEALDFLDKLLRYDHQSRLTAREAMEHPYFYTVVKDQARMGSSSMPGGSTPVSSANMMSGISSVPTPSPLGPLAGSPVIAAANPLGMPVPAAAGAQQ
Macrophage colony-stimulating factor 1 receptor, sequence (P07333 whole entry, the tested form may be a part): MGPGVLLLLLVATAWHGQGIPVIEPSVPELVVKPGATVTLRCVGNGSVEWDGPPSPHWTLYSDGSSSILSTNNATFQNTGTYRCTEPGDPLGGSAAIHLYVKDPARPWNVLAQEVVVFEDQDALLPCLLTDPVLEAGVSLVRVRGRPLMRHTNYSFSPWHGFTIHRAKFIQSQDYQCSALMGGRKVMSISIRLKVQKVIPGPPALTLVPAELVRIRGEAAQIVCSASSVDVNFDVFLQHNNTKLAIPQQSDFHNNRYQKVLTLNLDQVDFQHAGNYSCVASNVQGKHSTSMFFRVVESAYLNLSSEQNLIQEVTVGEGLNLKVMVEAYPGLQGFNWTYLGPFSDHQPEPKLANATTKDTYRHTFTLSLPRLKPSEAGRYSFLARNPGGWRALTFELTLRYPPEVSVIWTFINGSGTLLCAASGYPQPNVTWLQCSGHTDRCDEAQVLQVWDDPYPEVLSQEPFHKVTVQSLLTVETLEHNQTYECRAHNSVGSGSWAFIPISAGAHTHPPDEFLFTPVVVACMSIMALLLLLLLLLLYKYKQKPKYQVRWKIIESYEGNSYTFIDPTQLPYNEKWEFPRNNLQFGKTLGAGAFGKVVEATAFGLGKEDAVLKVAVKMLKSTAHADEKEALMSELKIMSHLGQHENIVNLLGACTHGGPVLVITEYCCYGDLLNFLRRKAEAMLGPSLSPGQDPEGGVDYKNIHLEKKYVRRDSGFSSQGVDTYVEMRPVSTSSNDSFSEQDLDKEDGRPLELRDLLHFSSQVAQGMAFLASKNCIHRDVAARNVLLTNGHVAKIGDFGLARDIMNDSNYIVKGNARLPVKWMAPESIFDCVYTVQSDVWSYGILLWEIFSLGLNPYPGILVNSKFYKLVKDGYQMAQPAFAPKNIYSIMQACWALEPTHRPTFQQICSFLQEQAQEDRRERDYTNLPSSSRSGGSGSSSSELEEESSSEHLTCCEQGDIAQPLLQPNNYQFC
Serine/threonine-protein kinase DCLK2 (Homo sapiens), sequence (Q8N568 whole entry, the tested form may be a part): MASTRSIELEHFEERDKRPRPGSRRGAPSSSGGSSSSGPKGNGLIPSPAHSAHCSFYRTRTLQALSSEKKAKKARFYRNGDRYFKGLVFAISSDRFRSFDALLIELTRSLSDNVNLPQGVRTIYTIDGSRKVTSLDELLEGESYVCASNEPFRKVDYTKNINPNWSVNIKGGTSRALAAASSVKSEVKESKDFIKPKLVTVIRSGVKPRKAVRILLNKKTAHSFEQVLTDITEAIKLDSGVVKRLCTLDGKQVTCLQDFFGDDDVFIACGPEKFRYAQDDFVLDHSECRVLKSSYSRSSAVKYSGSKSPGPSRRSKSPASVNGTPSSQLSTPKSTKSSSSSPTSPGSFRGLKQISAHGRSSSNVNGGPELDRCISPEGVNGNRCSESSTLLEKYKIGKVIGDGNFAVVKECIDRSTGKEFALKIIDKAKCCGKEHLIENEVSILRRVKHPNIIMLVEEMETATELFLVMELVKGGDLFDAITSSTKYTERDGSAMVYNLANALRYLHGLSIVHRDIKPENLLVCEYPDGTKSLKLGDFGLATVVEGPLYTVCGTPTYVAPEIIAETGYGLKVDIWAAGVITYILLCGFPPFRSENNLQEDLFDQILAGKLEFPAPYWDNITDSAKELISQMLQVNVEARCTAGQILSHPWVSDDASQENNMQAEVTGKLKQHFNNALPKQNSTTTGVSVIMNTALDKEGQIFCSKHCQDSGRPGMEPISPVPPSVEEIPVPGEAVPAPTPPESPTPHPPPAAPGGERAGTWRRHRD
Muscarinic acetylcholine receptor M1 (Homo sapiens), sequence (P11229 whole entry): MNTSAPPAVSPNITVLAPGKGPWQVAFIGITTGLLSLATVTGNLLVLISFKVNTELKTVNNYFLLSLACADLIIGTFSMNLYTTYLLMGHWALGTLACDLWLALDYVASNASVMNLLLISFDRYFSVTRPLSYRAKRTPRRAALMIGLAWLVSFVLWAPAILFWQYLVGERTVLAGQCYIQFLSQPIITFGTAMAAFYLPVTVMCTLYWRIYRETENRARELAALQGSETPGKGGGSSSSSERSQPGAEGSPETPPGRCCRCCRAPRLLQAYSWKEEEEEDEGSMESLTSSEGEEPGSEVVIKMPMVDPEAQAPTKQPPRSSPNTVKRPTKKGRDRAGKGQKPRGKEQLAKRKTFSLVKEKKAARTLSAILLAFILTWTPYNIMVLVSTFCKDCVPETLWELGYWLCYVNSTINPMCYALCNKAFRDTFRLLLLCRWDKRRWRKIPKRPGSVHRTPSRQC
Maternal embryonic leucine zipper kinase (Homo sapiens), sequence (Q14680 whole entry, looked up): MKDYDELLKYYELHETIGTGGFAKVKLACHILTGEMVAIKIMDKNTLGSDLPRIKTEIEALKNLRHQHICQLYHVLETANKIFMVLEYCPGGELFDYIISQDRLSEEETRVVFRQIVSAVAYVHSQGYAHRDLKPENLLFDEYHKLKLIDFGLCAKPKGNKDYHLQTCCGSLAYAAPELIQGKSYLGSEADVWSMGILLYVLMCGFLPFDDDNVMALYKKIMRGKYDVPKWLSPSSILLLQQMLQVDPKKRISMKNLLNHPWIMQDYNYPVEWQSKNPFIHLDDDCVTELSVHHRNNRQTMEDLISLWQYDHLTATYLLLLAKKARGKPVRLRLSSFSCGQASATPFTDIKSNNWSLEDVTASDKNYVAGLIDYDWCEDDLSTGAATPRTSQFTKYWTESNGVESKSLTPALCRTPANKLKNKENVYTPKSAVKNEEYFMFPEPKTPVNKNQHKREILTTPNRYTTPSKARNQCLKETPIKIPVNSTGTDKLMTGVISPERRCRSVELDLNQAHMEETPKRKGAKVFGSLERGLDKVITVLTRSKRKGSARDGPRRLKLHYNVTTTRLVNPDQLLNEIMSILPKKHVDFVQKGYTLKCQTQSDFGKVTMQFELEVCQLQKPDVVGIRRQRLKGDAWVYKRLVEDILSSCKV
Vascular endothelial growth factor receptor 3 (Homo sapiens), sequence (P35916 whole entry, the tested form may be a part): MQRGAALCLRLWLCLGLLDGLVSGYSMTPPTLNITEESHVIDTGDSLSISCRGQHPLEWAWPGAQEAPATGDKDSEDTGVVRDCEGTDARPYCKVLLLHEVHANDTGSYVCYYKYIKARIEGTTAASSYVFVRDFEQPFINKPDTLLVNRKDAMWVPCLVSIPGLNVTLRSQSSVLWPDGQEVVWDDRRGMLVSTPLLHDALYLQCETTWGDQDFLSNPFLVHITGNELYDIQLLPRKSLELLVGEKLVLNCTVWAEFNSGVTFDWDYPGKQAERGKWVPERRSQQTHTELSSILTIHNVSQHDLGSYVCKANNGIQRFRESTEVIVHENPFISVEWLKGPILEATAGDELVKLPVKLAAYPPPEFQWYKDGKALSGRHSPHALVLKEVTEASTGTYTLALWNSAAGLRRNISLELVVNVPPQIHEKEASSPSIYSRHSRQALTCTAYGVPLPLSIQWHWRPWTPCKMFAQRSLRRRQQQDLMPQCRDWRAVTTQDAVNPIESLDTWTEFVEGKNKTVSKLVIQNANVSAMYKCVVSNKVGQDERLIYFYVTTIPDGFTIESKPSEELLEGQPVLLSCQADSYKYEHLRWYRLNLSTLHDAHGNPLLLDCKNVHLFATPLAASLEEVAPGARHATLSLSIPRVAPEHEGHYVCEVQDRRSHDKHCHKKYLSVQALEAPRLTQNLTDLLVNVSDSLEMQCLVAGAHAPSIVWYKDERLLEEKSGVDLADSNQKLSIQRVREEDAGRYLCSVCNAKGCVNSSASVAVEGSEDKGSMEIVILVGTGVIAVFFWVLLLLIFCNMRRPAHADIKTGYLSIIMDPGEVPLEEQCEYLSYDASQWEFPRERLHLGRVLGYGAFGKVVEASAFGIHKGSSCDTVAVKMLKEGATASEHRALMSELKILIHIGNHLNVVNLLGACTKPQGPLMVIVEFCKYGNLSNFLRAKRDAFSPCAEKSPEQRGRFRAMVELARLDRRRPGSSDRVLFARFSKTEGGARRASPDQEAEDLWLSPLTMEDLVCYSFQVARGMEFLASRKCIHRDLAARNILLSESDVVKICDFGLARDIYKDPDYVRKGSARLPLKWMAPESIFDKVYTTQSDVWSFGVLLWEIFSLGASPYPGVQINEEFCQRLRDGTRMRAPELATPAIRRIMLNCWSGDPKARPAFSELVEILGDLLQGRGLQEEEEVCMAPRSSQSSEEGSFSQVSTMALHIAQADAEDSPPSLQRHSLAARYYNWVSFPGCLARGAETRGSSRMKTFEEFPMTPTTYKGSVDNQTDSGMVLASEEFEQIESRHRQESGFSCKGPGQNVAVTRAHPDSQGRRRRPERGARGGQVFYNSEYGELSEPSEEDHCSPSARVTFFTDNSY
Mitogen-activated protein kinase 8, sequence (P45983 whole entry): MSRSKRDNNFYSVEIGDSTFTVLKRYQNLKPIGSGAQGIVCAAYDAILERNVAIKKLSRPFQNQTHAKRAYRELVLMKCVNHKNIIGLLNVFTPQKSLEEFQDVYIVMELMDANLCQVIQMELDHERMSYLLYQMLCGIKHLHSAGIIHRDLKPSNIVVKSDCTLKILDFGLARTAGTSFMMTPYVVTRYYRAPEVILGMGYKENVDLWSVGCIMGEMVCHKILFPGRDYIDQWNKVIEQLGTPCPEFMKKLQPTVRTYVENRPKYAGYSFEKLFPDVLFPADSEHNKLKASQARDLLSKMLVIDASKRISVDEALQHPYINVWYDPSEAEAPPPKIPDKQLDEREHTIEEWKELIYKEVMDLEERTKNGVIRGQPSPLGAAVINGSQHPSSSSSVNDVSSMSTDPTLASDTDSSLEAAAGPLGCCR

| SMILES | inhibition [1] | inhibition [2] | inhibition [3] | inhibition [4] | inhibition [5] | inhibition [6] | inhibition [7] | Activity [8] | inhibition (TAK1/TAB1 (Homo sapiens)) | inhibition [9] | inhibition [10] | inhibition [11] | inhibition [12] | inhibition [13] | inhibition [14] | inhibition [15] | inhibition [16] | inhibition [17] | IC50 [18] | inhibition [19] | other results |
| --- | --- | --- | --- | --- | --- | --- | --- | --- | --- | --- | --- | --- | --- | --- | --- | --- | --- | --- | --- | --- | --- |
| CC(C)n1nc(-c2cnc(N)c(OC(F)(F)F)c2)cc1[C@H]1[C@@H]2CN(C3COC3)C[C@@H]21 | 13.5% | 16.6% | 30.4% | -1.6% | 22.1% | 28.6% | 4.4% | > 50% | 35.6% | -2% | 9.3% | 9.4% | 5% | 0.4% | 5.2% | 5.5% | 30.3% | 11.4% | > 10 µM | 3.6% | Activity [20]: > 50%; inhibition [21]: -1.3%; inhibition [22]: -7.2%; inhibition [23]: 46.3%; inhibition [24]: 10.9%; inhibition [25]: 1.5%; inhibition [26]: 10.7% |
| Nc1ncc(-c2cc([C@H]3[C@@H]4CN(C5COC5)C[C@@H]43)n(CC3CC3)n2)cc1C(F)(F)F | 30.8% | 11.9% | 12.6% | -0.8% | 44.6% | 15.7% | -5.1% | > 50% | 42.1% | -1.1% | 0.3% | 5.3% | -0.4% | 4.3% | -1.5% | 2.1% | 22.4% | 12.1% | > 10 µM | 17.2% | Activity [20]: > 50%; inhibition [21]: -8.1%; inhibition [22]: 28.5%; inhibition [23]: 54.1%; inhibition [24]: 13.2%; inhibition [25]: 3.5%; inhibition [26]: 9.3% |
